GSIS activator: GLuc luminescence reporter in INS-1E cells, primary screen for activators of glucose-dependent secretion of insulin; activation, % at 16.6 µM; AID 743287; INS-1E GLuc reporter insulin secretion, 2-3 h; 370,000 tested, 0.61% active;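 active means lowest replicate activation of at least 40%, so every replicate reaches that level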;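 further: 0% = median of neutral control wells and 100% = median of IBMX positive control wells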
Env fusion inh: inhibitors of HIV Env-mediated cell fusion; HeLa-JRFL Env/CEM21 cell fusion, luciferase; inhibition, % at 12.3 µM; 360,000 tested, 1.1% active; AID 651610;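 active means mean replicate inhibition score of at least 50 and every replicate individually at or above 50; inconclusive means only one of the two criteria met; inactive means mean below 50 and not all replicates reaching 50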;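 further: 0% = plate neutral controls and 100% = maraviroc near 300 nM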
Cneo AK release: Cryptococcus neoformans lysis via adenylate kinase release | AID 651654 | lysis activity, % at 15 µM | C. neoformans lysis, adenylate kinase release luminescence, 4 h; normalised: neutral wells 0, clomiphene wells 100 | 360,000 tested, 0.2% active;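 active means mean lysis activity across replicates of at least 80%, whatever share of replicates individually reach that level; inactive means mean lysis activity below 80%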
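Test system: log-phase Cryptococcus neoformans yeast cells; Quantity: yeast cell density of 5 × 10^6 cells/mL; Buffer or medium: YPD; Doses: single compound concentration per well; Timing: 4 h at 37 °C static, read 1 h later; Measured by: AK luminescence; Read-out basis: lysis from increased AK signal; Control set: Clomiphene as positive control.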
dFosB activator: enhances mouse delta FosB homodimer DNA binding | activation, % at 25 µM | P13346 | 340,000 tested, 0.99% active | purified delta FosB, TAMRA-CDK5 oligo fluorescence polarization; percent of positive-control signal above neutral wells;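 active means mean activation above about 17%, with every replicate also reaching it, limit read from the data, passing the limit was not always enough; inconclusive means only one of the two conditions met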
CDK5 p35 inh: CDK5/p35 (human) kinase inhibition | Recombinant CDK5/p35, ADP-Glo luminescence, 60 min | inhibition, % at 10 µM | 330,000 tested, 0.01% active | AID 488839 | Q00535+Q15078;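 active means highest replicate inhibition of at least 50% and at least 75% of replicates reaching 50%; inconclusive means only one of the two criteria met; inactive means both criteria failed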;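 further: plate controls were DMSO neutral control for no effect and GW8510 at 10 µM for full effect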
Target sequence (Q00535 whole entry, looked up): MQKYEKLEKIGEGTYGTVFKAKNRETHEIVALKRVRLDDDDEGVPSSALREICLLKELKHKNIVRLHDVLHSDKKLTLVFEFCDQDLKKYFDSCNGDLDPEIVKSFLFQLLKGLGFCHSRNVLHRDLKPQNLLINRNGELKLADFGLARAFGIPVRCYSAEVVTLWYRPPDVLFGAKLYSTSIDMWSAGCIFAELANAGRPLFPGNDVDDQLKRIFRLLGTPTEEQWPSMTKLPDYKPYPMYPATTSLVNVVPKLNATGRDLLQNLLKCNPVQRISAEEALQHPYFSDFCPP
Target sequence (Q15078 whole entry, looked up): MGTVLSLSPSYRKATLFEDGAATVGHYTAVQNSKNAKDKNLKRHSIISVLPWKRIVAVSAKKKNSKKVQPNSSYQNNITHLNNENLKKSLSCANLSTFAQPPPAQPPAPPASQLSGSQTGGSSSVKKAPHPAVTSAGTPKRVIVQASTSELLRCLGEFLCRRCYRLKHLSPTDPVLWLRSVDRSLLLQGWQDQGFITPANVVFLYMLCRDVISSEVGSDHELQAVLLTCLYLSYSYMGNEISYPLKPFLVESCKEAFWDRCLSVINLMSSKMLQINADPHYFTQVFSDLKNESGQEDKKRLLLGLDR
PAX8 inh HTS: PAX8 transcriptional activity inhibition | inhibition, % at 12.6 µM | RMG-I TPO-luciferase reporter, SteadyGlo, 24 h | 360,000 tested, 1.2% active;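 active means mean replicate inhibition at least 60% with every replicate also reaching 60%; inconclusive means only one of the two criteria is met; inactive means mean below 60% and not all replicates reaching 60%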;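 further: luciferase light reporting Pax8 driven TPO promoter activity; plate controls were median of neutral control wells for no effect and mitoxantrone controls for full effect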
* marks the source's active call; other numbers are inactive results; i = inactive; ? = inconclusive; nt = no result shown; ! = a repeat was not active; [ ] = another dose, or the depositor's remark. Compounds with a hit are over-represented: about 2.9% of the library has one in this group of screens.

SMILES	GSIS activator	Env fusion inh	Cneo AK release	dFosB activator	CDK5 p35 inh	PAX8 inh HTS
COc1cccc(C#Cc2cnc3c(c2)C(=O)N([C@H](C)CO)C[C@H](C)[C@H](CN(C)C)O3)c1	6.6	9.5[16.7 µM]	-0.8	nt	nt	-2.2
C[C@H]1CCCCO[C@H](CN(C)Cc2ccc(C(F)(F)F)cc2)[C@@H](C)CN([C@@H](C)CO)C(=O)c2cc(NS(=O)(=O)c3ccccc3)ccc2O1	-26.9	-36.4[16.7 µM]	-20.6	nt	nt	65.3*
COc1ccccc1NC(=O)C(C)NC(c1ccccc1)c1ccccc1 (configuration not stated)	7.7	59.0*	-0.6	-1.4	0.9	-45.3
CN(C)CCn1c2ccccc2c2nc3ccc([N+](=O)[O-])cc3cc21	-6.4	36.9	-0.6	nt	nt	75.7*
O=C(C[C@@H]1C=C[C@@H](NC(=O)Nc2cc(F)ccc2F)[C@@H](CO)O1)NCc1ccccn1	-3.5	3.4[16.7 µM]	-4.5	nt	nt	3.8
Cc1ccc(/C=C/C(=O)NC2CCCCCCC2)o1	57.8*	-3.1	nt	-10.2	0.7	-3.6
Cc1cccc(C)c1N=Nc1c(C)cc(O)cc1C	571.5*	-11.3	7.8	-3.0	-1.4	-55.2
O=C(CNC(=S)N(Cc1ccccc1F)C1CCCCC1)NCC1CCCO1 (configuration not stated)	4.2	?	nt	-3.0	0.2	65.4*
CNC[C@H]1Oc2c(NC(=O)Nc3ccc4c(c3)OCO4)cccc2C(=O)N([C@H](C)CO)C[C@@H]1C	11.5	63.8*[16.7 µM]	-0.4	nt	nt	-23.8
C[C@@H]1CN([C@@H](C)CO)C(=O)Cc2cc(NC(=O)Nc3ccc(F)cc3)ccc2O[C@H]1CN(C)Cc1ccc(C(F)(F)F)cc1	-26.8	69.0*[16.7 µM]	nt	nt	nt	nt
C[C@H](NC(=O)C[C@@H]1CC[C@@H]2[C@H](COC[C@@H](O)CN2C(=O)Nc2cccc(F)c2)O1)c1ccccc1	-9.5	nt	89.7*	nt	nt	-2.0
CCOc1ccccc1-n1c(SCC(=O)N2CCCc3ccccc32)nnc1-c1cccnc1	-13.3	27.8	nt	-1.6	1.3	0.0
CS(=O)(=O)c1ncc(Cl)c(C(=O)Nc2ccc(N3CCOCC3)cc2)n1	nt	nt	nt	-6.5	-0.8	nt
O=C(Nc1cccc(-c2csc(Nc3cccc(C(F)(F)F)c3)n2)c1)c1cc([N+](=O)[O-])cc(C(F)(F)F)c1	3.4	15.0	-4.3	-2.2	-0.6	11.4
CO[C@@H]1CN(C)C(=O)c2cc(NC(=O)c3ccccc3F)ccc2OC[C@@H](C)N(CC2CCOCC2)C[C@H]1C	-0.5	21.6[16.7 µM]	0.3	nt	nt	nt
CC=Cc1ccc2n(c1=O)C[C@@H]1[C@@H](CO)[C@H](C(=O)NCC3CC3)N(Cc3ccccn3)[C@H]21 (mixture of isomers)	0.1	nt	1.4	nt	nt	-21.5
CC1CCN(C(=O)c2cccc(S(=O)(=O)N3CCN(c4ccccc4)CC3)c2)CC1	41.6*	19.9	nt	-4.0	0.6	-16.6
C[C@H]1CN([C@@H](C)CO)C(=O)Cc2cc(NC(=O)Nc3ccc4c(c3)OCO4)ccc2O[C@H]1CN(C)S(=O)(=O)c1ccccc1	-10.2	63.1*[16.7 µM]	nt	nt	nt	nt
Cc1cc(NC(=O)COC(=O)CCS(=O)(=O)c2cc(Cl)ccc2Cl)no1	40.6*	-1.9	-1.3	-5.9	0.0	-20.4
C[C@@H]1CCCCO[C@H](CN(C)C(=O)CCC(F)(F)F)[C@H](C)CN([C@H](C)CO)C(=O)c2cc(NS(=O)(=O)c3ccc(Cl)cc3)ccc2O1	-17.6	13.6[16.7 µM]	13.6	nt	nt	38.9
Cc1ccc(NS(=O)(=O)c2ccc(NC(=O)c3ccccc3C(=O)O)cc2)c(C)c1	0.7	?	nt	2.7	0.5	11.6
CC(C)NC(=O)Nc1ccc2c(c1)C(=O)N(C)[C@H]1CC[C@@H](CC(=O)NCC3CCCCC3)O[C@@H]1CO2	19.3	19.1[16.7 µM]	-9.7	nt	nt	-8.9
COc1ccc(Br)cc1C(=O)Nc1ccc(NC(=O)c2ccco2)cc1	2.4	nt	0.0	0.0	-1.1	nt
Cc1cc(C)n(-c2ccc3cccc(NS(C)(=O)=O)c3n2)n1	nt	60.4*	-15.2	1.6	-0.3	nt
C[C@@H]1CN([C@@H](C)CO)C(=O)Cc2cc(NC(=O)Nc3ccc(C(F)(F)F)cc3)ccc2O[C@H]1CN(C)Cc1ccccc1	-9.1	24.3[16.7 µM]	1.1	nt	nt	67.9*
SMILES	GSIS activator	Env fusion inh	Cneo AK release	dFosB activator	CDK5 p35 inh	PAX8 inh HTS
Cc1cc(C)cc(C(=O)NC(=S)Nc2ccc(-c3cc4ccccc4oc3=O)cc2)c1	42.0*	12.2	1.3	2.6	0.3	-12.2
COc1ccccc1CNC(=O)COC(=O)Cc1c(F)cccc1Cl	-12.6	-6.6	nt	-1.9	2.0	65.9*
CN(C)CCCNc1cc(C(C)(C)C)nc2c(-c3ccc(Cl)cc3)cnn12	411.2*	-24.2	7.6	-18.7	6.1	5.5
Cc1cc(C)c(NC(=O)CSc2nc3ncc(Cl)cc3[nH]2)c(C)c1	18.2	-0.8	-0.1	14.8	-1.4	-4.7
COc1ccccc1CNc1ncnc2cc(Cl)ccc12	-3.1	11.5	nt	6.3	-0.1	40.2
Cc1cc(OCC(O)CNC(C)c2ccccc2)ccc1C(C)C (configuration not stated)	379.3*	82.4*	4.4	-16.8	0.3	-6.5
COc1ccc(-c2nnc(SCC(=O)Nc3cc(C)on3)n2C)cc1OC	65.5*	nt	0.0	-5.8	-2.6	nt
COc1ccc(NC(=O)COC(=O)Cc2c(F)cccc2Cl)cc1OC	21.4	19.5	nt	-4.3	0.5	-1.1
COc1cc(C(=O)/C=C/c2cccnc2)c([N+](=O)[O-])cc1OC	2.5	-247.2	-1.6	-10.3	0.7	94.1*
COc1ccc(/C=C/C(=O)NCC(=O)N/N=C/c2cc(Br)ccc2OCc2ccccc2)cc1	-21.5	nt	nt	2.4	-1.2	nt
CCSc1nc(-c2ccccc2)nc(C(Cl)Cl)n1	16.1	80.6*	-0.5	-3.2	1.2	96.4*
Cc1noc(C)c1NC(=O)N(C)C[C@H]1OCCCC[C@@H](C)Oc2ccc(NS(=O)(=O)c3cn(C)cn3)cc2C(=O)N([C@@H](C)CO)C[C@@H]1C	0.7	5.8[16.7 µM]	-2.5	nt	nt	-11.2
O=C(C[C@@H]1CC[C@@H]2[C@H](COC[C@H](O)CN2Cc2cccc(F)c2)O1)NCC1CCCCC1	-15.3	nt	4.9	nt	nt	-36.8

From PubChem
